In brackets after ≈: the same amount, converted by molar mass.
How the values were obtained:
[1] = tested on: Mycobacterium tuberculosis; test: Antimycobacterial activity against multi-drug resistant Mycobacterium tuberculosis Praha 1 after 14 days; type: functional; details: for MIC99: Praha 1, 336 h
Procedure, shortened: (§1)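 M. tuberculosis strains (H37Rv and clinical MDR/XDR isolates) tested by microdilution in Šula's semisynthetic medium. Compounds were dissolved in DMSO and tested at 32 to 0.03 µM in twofold steps. Inoculum was a 1.0 McFarland suspension diluted 10-3. Plates were incubated at 37 °C and read at 14 and 21 days.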

[2] = tested on: Mycobacterium tuberculosis; test: Antimycobacterial activity against multi-drug resistant Mycobacterium tuberculosis Praha 1 after 21 days; type: functional; details: Praha 1, 504 h; procedure, shortened: as §1
[3] = tested on: Mycobacterium tuberculosis; test: Antimycobacterial activity against multi-drug resistant Mycobacterium tuberculosis Praha 4 after 14 days; details: Praha 4, 336 h
[4] = tested on: Mycobacterium tuberculosis; test: Antimycobacterial activity against multi-drug resistant Mycobacterium tuberculosis Praha 4 after 21 days; type: functional; details: Praha 4, 504 h; procedure, shortened: as §1
[5] = tested on: Mycobacterium tuberculosis; test: Antimycobacterial activity against multi-drug resistant Mycobacterium tuberculosis 9449/2007 after 21 days; type: functional; details: for MIC99: 9449/2007, 504 h; procedure, shortened: as §1
[6] = tested on: Mycobacterium tuberculosis; test: Antimycobacterial activity against multi-drug resistant Mycobacterium tuberculosis 9449/2007 after 14 days; type: functional; details: 9449/2007, 336 h; procedure, shortened: as §1
[7] = tested on: Mycobacterium tuberculosis; test: Antimycobacterial activity against multi-drug resistant Mycobacterium tuberculosis 234/2005 after 21 days; type: functional; details: 234/2005, 504 h; procedure, shortened: as §1
[8] = tested on: Mycobacterium tuberculosis; test: Antimycobacterial activity against multi-drug resistant Mycobacterium tuberculosis 7357/1998 after 21 days; type: functional; details: for MIC99: 7357/1998, 504 h; procedure, shortened: as §1
[9] = tested on: Mycobacterium tuberculosis; test: Antimycobacterial activity against multi-drug resistant Mycobacterium tuberculosis 7357/1998 after 14 days; type: functional; details: 7357/1998, 336 h; procedure, shortened: as §1
[10] = tested on: Mycobacterium tuberculosis; test: Antimycobacterial activity against multi-drug resistant Mycobacterium tuberculosis 8666/2010 after 14 days; type: functional; details: for MIC99: 8666/2010, 336 h; procedure, shortened: as §1
[11] = tested on: Mycobacterium tuberculosis; test: Antimycobacterial activity against multi-drug resistant Mycobacterium tuberculosis 8666/2010 after 21 days; type: functional; details: 8666/2010, 504 h; procedure, shortened: as §1
[12] = tested on: Mycobacterium tuberculosis; test: microbe, parasite or virus in culture; details: 234/2005, 336 h

Row | Molecule | MIC99 [1] [µM] | MIC99 [2] [µM] | MIC99 [3] [µM] | MIC99 [4] [µM] | MIC99 [5] [µM] | MIC99 [6] [µM] | MIC99 [7] [µM] | MIC99 [8] [µM] | MIC99 [9] [µM] | MIC99 [10] [µM] | MIC99 [11] [µM] | MIC99 [12] [µM] | MIC>99 [1] [µM] | MIC>99 [5] [µM] | MIC>99 [8] [µM] | MIC>99 [10] [µM]
1 | Cn1c(SCc2ccc(Cl)c(Cl)c2)nnc1-c1cc([N+](=O)[O-])cc([N+](=O)[O-])c1 | 0.06 (≈ 0.0264 µg/mL) | 0.06 (≈ 0.0264 µg/mL) | 0.06 (≈ 0.0264 µg/mL) | 0.06 (≈ 0.0264 µg/mL) | 0.06 (≈ 0.0264 µg/mL) | 0.06 (≈ 0.0264 µg/mL) | 0.06 (≈ 0.0264 µg/mL) | 0.06 (≈ 0.0264 µg/mL) | 0.06 (≈ 0.0264 µg/mL) | 0.06 (≈ 0.0264 µg/mL) | 0.06 (≈ 0.0264 µg/mL) | 0.06 (≈ 0.0264 µg/mL) |  |  |  | 
2 | CO[C@H]1/C=C/O[C@@]2(C)Oc3c(C)c(O)c4c(O)c(c(/C=N/N5CCN(C)CC5)c(O)c4c3C2=O)NC(=O)/C(C)=C\C=C\[C@H](C)[C@H](O)[C@@H](C)[C@@H](O)[C@@H](C)[C@H](OC(C)=O)[C@@H]1C [RIFAMPIN] | > 8 |  | > 8 |  | > 8 |  |  | > 8 |  | > 8 |  | > 8 |  |  |  | 
3 | COc1ccc(CSc2nnc(-c3cc([N+](=O)[O-])cc(C(F)(F)F)c3)n2Cc2ccccc2)cc1 | 0.5 (≈ 0.25 µg/mL) | 0.5 (≈ 0.25 µg/mL) | 0.5 (≈ 0.25 µg/mL) | 0.5 (≈ 0.25 µg/mL) | 0.5 (≈ 0.25 µg/mL) | 0.5 (≈ 0.25 µg/mL) | 2 (≈ 1 µg/mL) | 0.5 (≈ 0.25 µg/mL) | 0.5 (≈ 0.25 µg/mL) | 0.5 (≈ 0.25 µg/mL) | 0.5 (≈ 0.25 µg/mL) | 1 (≈ 0.501 µg/mL) |  |  |  | 
4 | CN[C@@H]1[C@H](O[C@H]2[C@H](O[C@H]3[C@H](O)[C@@H](O)[C@H](N=C(N)N)[C@@H](O)[C@@H]3N=C(N)N)O[C@@H](C)[C@]2(O)C=O)O[C@@H](CO)[C@H](O)[C@H]1O [STREPTOMYCIN] |  |  | > 32 |  | > 32 |  |  | > 32 |  | > 32 |  |  |  |  |  | 
5 | O=[N+]([O-])c1cc(-c2nnc(SCc3ccc(Cl)c(Cl)c3)n2Cc2ccccc2)cc(C(F)(F)F)c1 | 2 (≈ 1.08 µg/mL) | 2 (≈ 1.08 µg/mL) | 2 (≈ 1.08 µg/mL) | 2 (≈ 1.08 µg/mL) | 2 (≈ 1.08 µg/mL) | 2 (≈ 1.08 µg/mL) | 2 (≈ 1.08 µg/mL) | 2 (≈ 1.08 µg/mL) | 2 (≈ 1.08 µg/mL) | 2 (≈ 1.08 µg/mL) | 2 (≈ 1.08 µg/mL) | 2 (≈ 1.08 µg/mL) |  |  |  | 
6 | COc1ccc(Cn2c(SCc3cc([N+](=O)[O-])cc([N+](=O)[O-])c3)nnc2-c2ccccc2)cc1 | 2 (≈ 0.955 µg/mL) | 4 (≈ 1.91 µg/mL) | 2 (≈ 0.955 µg/mL) | 4 (≈ 1.91 µg/mL) | 2 (≈ 0.955 µg/mL) | 4 (≈ 1.91 µg/mL) | 4 (≈ 1.91 µg/mL) | 2 (≈ 0.955 µg/mL) | 2 (≈ 0.955 µg/mL) | 2 (≈ 0.955 µg/mL) | 2 (≈ 0.955 µg/mL) | 2 (≈ 0.955 µg/mL) |  |  |  | 
7 | O=[N+]([O-])c1cc(-c2nnc(SCc3ccc(Cl)c(Cl)c3)n2Cc2ccccc2)cc([N+](=O)[O-])c1 | 0.25 (≈ 0.129 µg/mL) | 0.25 (≈ 0.129 µg/mL) | 0.125 (≈ 0.0645 µg/mL) | 0.125 (≈ 0.0645 µg/mL) | 0.25 (≈ 0.129 µg/mL) | 0.25 (≈ 0.129 µg/mL) | 0.25 (≈ 0.129 µg/mL) | 0.25 (≈ 0.129 µg/mL) | 0.25 (≈ 0.129 µg/mL) | 0.25 (≈ 0.129 µg/mL) | 0.25 (≈ 0.129 µg/mL) | 0.25 (≈ 0.129 µg/mL) |  |  |  | 
8 | Cn1c(SCc2ccc(Cl)cc2)nnc1-c1cc([N+](=O)[O-])cc([N+](=O)[O-])c1 | 0.125 (≈ 0.0507 µg/mL) | 0.125 (≈ 0.0507 µg/mL) | 0.06 (≈ 0.0243 µg/mL) | 0.125 (≈ 0.0507 µg/mL) | 0.125 (≈ 0.0507 µg/mL) | 0.125 (≈ 0.0507 µg/mL) | 0.125 (≈ 0.0507 µg/mL) | 0.125 (≈ 0.0507 µg/mL) | 0.125 (≈ 0.0507 µg/mL) | 0.125 (≈ 0.0507 µg/mL) | 0.125 (≈ 0.0507 µg/mL) | 0.125 (≈ 0.0507 µg/mL) |  |  |  | 
9 | O=[N+]([O-])c1cc(CSc2nnc(-c3ccc(Br)cc3)n2Cc2ccccc2)cc([N+](=O)[O-])c1 | 2 (≈ 1.05 µg/mL) | 4 (≈ 2.11 µg/mL) | 2 (≈ 1.05 µg/mL) | 4 (≈ 2.11 µg/mL) | 2 (≈ 1.05 µg/mL) | 4 (≈ 2.11 µg/mL) | 4 (≈ 2.11 µg/mL) | 2 (≈ 1.05 µg/mL) | 4 (≈ 2.11 µg/mL) | 2 (≈ 1.05 µg/mL) | 4 (≈ 2.11 µg/mL) | 4 (≈ 2.11 µg/mL) |  |  |  | 
10 | CC1COc2c(N3CCN(C)CC3)c(F)cc3c(=O)c(C(=O)O)cn1c23 (stereo not drawn) [OFLOXACIN] |  |  | > 16 |  |  |  |  |  |  |  |  |  |  |  |  | 
11 | O=[N+]([O-])c1cc(CSc2nnc(-c3ccccc3)n2Cc2ccccc2)cc([N+](=O)[O-])c1 | 2 (≈ 0.895 µg/mL) | 4 (≈ 1.79 µg/mL) | 2 (≈ 0.895 µg/mL) | 4 (≈ 1.79 µg/mL) | 4 (≈ 1.79 µg/mL) | 4 (≈ 1.79 µg/mL) | 4 (≈ 1.79 µg/mL) | 2 (≈ 0.895 µg/mL) | 4 (≈ 1.79 µg/mL) | 2 (≈ 0.895 µg/mL) | 4 (≈ 1.79 µg/mL) | 4 (≈ 1.79 µg/mL) |  |  |  | 
12 | CCCSc1nnc(-c2cc([N+](=O)[O-])cc([N+](=O)[O-])c2)n1Cc1ccccc1 | 0.125 (≈ 0.0499 µg/mL) | 0.125 (≈ 0.0499 µg/mL) | 0.125 (≈ 0.0499 µg/mL) | 0.125 (≈ 0.0499 µg/mL) | 0.06 (≈ 0.024 µg/mL) | 0.125 (≈ 0.0499 µg/mL) | 0.125 (≈ 0.0499 µg/mL) | 0.06 (≈ 0.024 µg/mL) | 0.125 (≈ 0.0499 µg/mL) | 0.06 (≈ 0.024 µg/mL) | 0.125 (≈ 0.0499 µg/mL) | 0.06 (≈ 0.024 µg/mL) |  |  |  | 
13 | O=[N+]([O-])c1cc(-c2nnc(SCc3ccc(Br)cc3)n2Cc2ccccc2)cc([N+](=O)[O-])c1 | 0.125 (≈ 0.0658 µg/mL) | 0.25 (≈ 0.132 µg/mL) | 0.125 (≈ 0.0658 µg/mL) | 0.25 (≈ 0.132 µg/mL) | 0.125 (≈ 0.0658 µg/mL) | 0.25 (≈ 0.132 µg/mL) | 0.25 (≈ 0.132 µg/mL) | 0.125 (≈ 0.0658 µg/mL) | 0.25 (≈ 0.132 µg/mL) | 0.25 (≈ 0.132 µg/mL) | 0.25 (≈ 0.132 µg/mL) | 0.125 (≈ 0.0658 µg/mL) |  |  |  | 
14 | CCCCCCCCSc1nnc(-c2cc([N+](=O)[O-])cc([N+](=O)[O-])c2)n1Cc1ccccc1 | 0.125 (≈ 0.0587 µg/mL) | 0.25 (≈ 0.117 µg/mL) | 0.125 (≈ 0.0587 µg/mL) | 0.25 (≈ 0.117 µg/mL) | 0.125 (≈ 0.0587 µg/mL) | 0.25 (≈ 0.117 µg/mL) | 0.25 (≈ 0.117 µg/mL) | 0.125 (≈ 0.0587 µg/mL) | 0.25 (≈ 0.117 µg/mL) | 0.125 (≈ 0.0587 µg/mL) | 0.25 (≈ 0.117 µg/mL) | 0.125 (≈ 0.0587 µg/mL) |  |  |  | 
15 | O=[N+]([O-])c1cc(-c2nnc(SCc3ccccc3)n2Cc2ccccc2)cc([N+](=O)[O-])c1 | 0.03 (≈ 0.0134 µg/mL) | 0.03 (≈ 0.0134 µg/mL) | 0.03 (≈ 0.0134 µg/mL) | 0.03 (≈ 0.0134 µg/mL) | 0.03 (≈ 0.0134 µg/mL) | 0.03 (≈ 0.0134 µg/mL) | 0.03 (≈ 0.0134 µg/mL) | 0.03 (≈ 0.0134 µg/mL) | 0.03 (≈ 0.0134 µg/mL) | 0.03 (≈ 0.0134 µg/mL) | 0.03 (≈ 0.0134 µg/mL) | 0.03 (≈ 0.0134 µg/mL) |  |  |  | 
16 | O=[N+]([O-])c1cc(-c2nnc(SCc3ccc(Cl)cc3)n2Cc2ccccc2)cc([N+](=O)[O-])c1 | 0.125 (≈ 0.0602 µg/mL) | 0.25 (≈ 0.12 µg/mL) | 0.125 (≈ 0.0602 µg/mL) | 0.25 (≈ 0.12 µg/mL) | 0.125 (≈ 0.0602 µg/mL) | 0.25 (≈ 0.12 µg/mL) | 0.25 (≈ 0.12 µg/mL) | 0.125 (≈ 0.0602 µg/mL) | 0.25 (≈ 0.12 µg/mL) | 0.125 (≈ 0.0602 µg/mL) | 0.25 (≈ 0.12 µg/mL) | 0.125 (≈ 0.0602 µg/mL) |  |  |  | 
17 | O=[N+]([O-])c1cc(CSc2nnc(C3CCCCC3)n2Cc2ccccc2)cc(C(F)(F)F)c1 | 16 (≈ 7.62 µg/mL) | 16 (≈ 7.62 µg/mL) | 16 (≈ 7.62 µg/mL) | 16 (≈ 7.62 µg/mL) | 16 (≈ 7.62 µg/mL) | 16 (≈ 7.62 µg/mL) | 16 (≈ 7.62 µg/mL) | 16 (≈ 7.62 µg/mL) | 16 (≈ 7.62 µg/mL) | 16 (≈ 7.62 µg/mL) | 16 (≈ 7.62 µg/mL) | 16 (≈ 7.62 µg/mL) |  |  |  | 
18 | GENTAMICIN |  |  |  |  |  |  |  |  |  |  |  |  | 1 | 1 | 1 | 2
